Assay [1] deals with T1, bsNOS (Bacillus subtilis, UniProt O34453).
T1 sequence (O34453 1-363): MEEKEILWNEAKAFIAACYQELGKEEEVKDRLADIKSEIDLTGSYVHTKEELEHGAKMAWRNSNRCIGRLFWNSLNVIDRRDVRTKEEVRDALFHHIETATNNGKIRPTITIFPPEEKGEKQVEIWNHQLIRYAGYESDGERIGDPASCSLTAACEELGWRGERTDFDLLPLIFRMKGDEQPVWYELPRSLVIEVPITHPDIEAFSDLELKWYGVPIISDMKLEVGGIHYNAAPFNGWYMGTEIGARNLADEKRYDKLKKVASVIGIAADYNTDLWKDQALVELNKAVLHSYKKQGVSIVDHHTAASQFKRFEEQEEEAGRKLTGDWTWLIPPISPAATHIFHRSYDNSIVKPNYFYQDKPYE
Particulars: read-out: imidazole KD bsNOS; used to calculate KS; cited from earlier work.

A further assay deals with iNOS (Homo sapiens, UniProt P35228). Particulars: read-out: imidazole KD iNOS; used to calculate KS; cited from earlier work.
The target of assay [2] is T1, bsNOS. As to the kind of experiment: Imidazole displacement assay, spectral binding constant.
In the next assay the test system is B. subtilis. As to the kind of experiment: Effect of acriflavine and NOS inhibitors on B. subtilis survival. Format: cell-based, Bacillus subtilis. The procedure, abridged: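 WT (ATCC 23857) and Δnos B. subtilis grown separately to OD600 ≈ 1.0, diluted to OD600 0.6 in LB, then brought up in M9 minimal medium with or without test compound (500 μM final) and/or acriflavine (800 μM final). Treated 30 min at 30 °C, serially diluted in M9, plated on LB agar + 0.5% glucose, 37 °C overnight. CFU counted; % survival relative to untreated cells; ≥3 replicates, mean ± SEM, Student's t test.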

Another assay concerns the target rat nNOS (Rattus norvegicus, UniProt P29476). Kind of assay: Ki with mammalian NOS isoforms: nNOS. Particulars: 6 compared to 2. Format: biochemical.
Where [3] appears, read: KS bsNOS (+H4B), presence of 50 μM H4B.
The mark [4] stands for this setting: KS bsNOS (−H4B), absence of H4B.

Where two headings read alike, the source gives them in different places.

Sequence of rat nNOS (P29476 whole entry, canonical isoform): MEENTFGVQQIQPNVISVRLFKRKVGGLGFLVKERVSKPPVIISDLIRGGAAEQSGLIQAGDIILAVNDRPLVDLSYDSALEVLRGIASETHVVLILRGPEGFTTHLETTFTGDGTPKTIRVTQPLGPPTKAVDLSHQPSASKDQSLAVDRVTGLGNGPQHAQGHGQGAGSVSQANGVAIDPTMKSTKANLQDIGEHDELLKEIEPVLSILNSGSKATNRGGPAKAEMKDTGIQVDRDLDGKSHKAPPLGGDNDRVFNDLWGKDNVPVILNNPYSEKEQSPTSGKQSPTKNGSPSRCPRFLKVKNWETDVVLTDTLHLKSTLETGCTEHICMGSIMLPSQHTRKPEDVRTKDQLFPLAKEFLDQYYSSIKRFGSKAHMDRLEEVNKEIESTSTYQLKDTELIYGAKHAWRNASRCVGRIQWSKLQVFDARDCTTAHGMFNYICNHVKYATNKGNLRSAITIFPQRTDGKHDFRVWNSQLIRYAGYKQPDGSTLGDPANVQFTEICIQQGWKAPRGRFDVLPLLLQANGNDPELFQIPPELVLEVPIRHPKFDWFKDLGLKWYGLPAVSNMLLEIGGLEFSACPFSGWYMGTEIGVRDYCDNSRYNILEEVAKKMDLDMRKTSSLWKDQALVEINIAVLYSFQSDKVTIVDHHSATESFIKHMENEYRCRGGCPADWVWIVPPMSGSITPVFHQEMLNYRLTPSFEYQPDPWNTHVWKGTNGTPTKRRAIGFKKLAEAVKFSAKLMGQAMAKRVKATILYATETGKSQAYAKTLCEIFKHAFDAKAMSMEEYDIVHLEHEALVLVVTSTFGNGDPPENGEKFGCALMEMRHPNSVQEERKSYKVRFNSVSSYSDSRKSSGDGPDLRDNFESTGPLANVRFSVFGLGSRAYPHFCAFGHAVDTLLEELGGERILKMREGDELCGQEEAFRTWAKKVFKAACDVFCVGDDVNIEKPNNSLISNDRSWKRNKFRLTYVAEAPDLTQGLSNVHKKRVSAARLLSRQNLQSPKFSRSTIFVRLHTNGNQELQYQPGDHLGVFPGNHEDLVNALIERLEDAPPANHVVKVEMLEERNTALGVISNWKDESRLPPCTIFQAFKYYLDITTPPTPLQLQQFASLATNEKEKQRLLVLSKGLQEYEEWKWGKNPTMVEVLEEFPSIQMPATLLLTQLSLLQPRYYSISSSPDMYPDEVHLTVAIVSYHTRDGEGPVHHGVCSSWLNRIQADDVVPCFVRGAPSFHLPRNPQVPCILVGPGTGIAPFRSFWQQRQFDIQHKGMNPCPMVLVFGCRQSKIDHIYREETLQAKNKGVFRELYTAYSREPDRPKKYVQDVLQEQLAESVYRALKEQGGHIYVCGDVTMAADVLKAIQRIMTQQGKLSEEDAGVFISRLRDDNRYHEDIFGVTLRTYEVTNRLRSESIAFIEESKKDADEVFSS
Sequence of iNOS (P35228 74-504 limits assumed): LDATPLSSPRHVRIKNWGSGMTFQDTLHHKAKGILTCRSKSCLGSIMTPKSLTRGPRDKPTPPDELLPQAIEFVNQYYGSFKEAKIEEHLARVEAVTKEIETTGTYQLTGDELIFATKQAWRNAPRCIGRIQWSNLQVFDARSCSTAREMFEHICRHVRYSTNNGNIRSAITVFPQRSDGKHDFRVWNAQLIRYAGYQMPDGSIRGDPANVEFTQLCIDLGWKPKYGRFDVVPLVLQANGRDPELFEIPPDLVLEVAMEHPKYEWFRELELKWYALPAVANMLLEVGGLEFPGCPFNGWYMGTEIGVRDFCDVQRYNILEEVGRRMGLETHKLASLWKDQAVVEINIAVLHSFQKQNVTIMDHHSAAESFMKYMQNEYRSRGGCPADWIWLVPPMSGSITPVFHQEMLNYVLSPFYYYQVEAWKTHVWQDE

As for `c1c[nH]cn1` [imidazole], the figures for the Kd at bsNOS [1] and at iNOS were 384 µM and 158 µM, respectively.

Regarding `Cc1cc(N)nc(CCc2cc(CN)cc(CCc3cc(C)cc(N)n3)c2)c1` [compound 2], the Kd came to 47 ± 2 µM on bsNOS [2] (setting [3]) and 15 ± 3 µM at bsNOS [2] (setting [4]). Moreover, the “bacterial growth inhibition (in words)” value with B. subtilis (B. subtilis) is recorded as “good inhibitor of bacterial growth”.

On to `Cc1cc(N)nc(CCc2cc(CN)cc(CCc3ccc4cc[nH]c4n3)c2)c1` [compound 6, 6-(3-(2-(1H-Pyrrolo[2,3-b]pyridin-6-yl)ethyl)-5-(aminomethyl)phenethyl)-4-methylpyridin-2-amine], for which the Kd on bsNOS [2] (setting [3]) amounted to 12 ± 4 µM; at bsNOS [2] (setting [4]), 10 ± 2 µM. Also, the “fold decrease of potency toward nNOS compared to 2” value at rat nNOS is on record as greater than 4 fold.

Regarding `CNc1cc(C)cc(CCc2cc(C#N)cc(CCc3cc(C)cc(N)n3)c2)n1` [compound 4, 3-(2-(6-Amino-4-methylpyridin-2-yl)ethyl)-5-(2-(4-methyl-6-(methylamino)pyridin-2-yl)ethyl)benzonitrile], the values for the Kd at bsNOS [2] (setting [3]) and at bsNOS [2] (setting [4]) were 19 ± 2 µM and 12 ± 1 µM, respectively.

In the case of `NC(=NCCCC(N)C(=O)O)NO` [N-ω-hydroxy-L-arginine (L-NNA), N-ω-hydroxy-L-arginine, reference compound], at bsNOS [2] (setting [3]), the Kd came to 1.9 ± 0.1 µM.

Consider acriflavine [reference compound], for which the “bacterial growth, % of control” value with B. subtilis (ACR alone (800 μM), 30 min) is recorded as 23%.

On to `Cc1cc(N)nc(CCc2cc(CCCN)cc(CCc3cc(C)cc(N)n3)c2)c1` [compound 3], for which the Kd at bsNOS [2] (setting [3]) was 19 ± 1 µM; at bsNOS [2] (setting [4]), 16 ± 1 µM.

As for `Cc1cc(N)nc(CCc2cc(N)cc(CCc3cc(C)cc(N)n3)c2)c1` [compound 1], the “fold difference in binding (KS) to bsNOS in presence vs absence of H4B” value on bsNOS [2] (50 μM H4B vs no H4B) was found to be 2 fold. For the same molecule, the Kd stood at 1.9 ± 0.1 µM on bsNOS [2] (setting [3]) and 0.91 ± 0.08 µM at bsNOS [2] (setting [4]).

These data come from publication PMC4306518 (Journal of Medicinal Chemistry, 2014).
